ChEMBL document CHEMBL3763056, “O-alkylhydroxylamines as rationally-designed mechanism-based inhibitors of indoleamine 2,3-dioxygenase-1” (Eur J Med Chem, 2016)
Calls of active or inactive are those of the source. No cut-off for these calls is given here.

Tests used:
[1] = target: T1, Indoleamine 2,3-dioxygenase 1 (Homo sapiens, UniProt P14902); assay: Inhibition of recombinant human IDO1 assessed as reduction in kynurenine production using L-tryptophan as substrate after 60 mins by microplate reader method
Target sequence in this assay (P14902 whole entry): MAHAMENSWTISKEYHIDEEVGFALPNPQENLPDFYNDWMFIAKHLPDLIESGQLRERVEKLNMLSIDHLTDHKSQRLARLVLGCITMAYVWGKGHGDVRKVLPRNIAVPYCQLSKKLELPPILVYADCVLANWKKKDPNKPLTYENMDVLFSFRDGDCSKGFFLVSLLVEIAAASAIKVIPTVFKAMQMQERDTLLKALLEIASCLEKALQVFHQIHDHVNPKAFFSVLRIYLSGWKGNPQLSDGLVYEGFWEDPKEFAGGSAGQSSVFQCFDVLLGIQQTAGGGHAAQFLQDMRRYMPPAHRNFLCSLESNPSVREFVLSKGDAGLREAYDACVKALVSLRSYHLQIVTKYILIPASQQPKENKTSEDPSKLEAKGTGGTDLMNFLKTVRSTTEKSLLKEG

[2] = target: T2, Catalase (Homo sapiens, UniProt P04040); assay: Inhibition of catalase (unknown origin) using hydrogen peroxide as substrate
T2 sequence (P04040 whole entry): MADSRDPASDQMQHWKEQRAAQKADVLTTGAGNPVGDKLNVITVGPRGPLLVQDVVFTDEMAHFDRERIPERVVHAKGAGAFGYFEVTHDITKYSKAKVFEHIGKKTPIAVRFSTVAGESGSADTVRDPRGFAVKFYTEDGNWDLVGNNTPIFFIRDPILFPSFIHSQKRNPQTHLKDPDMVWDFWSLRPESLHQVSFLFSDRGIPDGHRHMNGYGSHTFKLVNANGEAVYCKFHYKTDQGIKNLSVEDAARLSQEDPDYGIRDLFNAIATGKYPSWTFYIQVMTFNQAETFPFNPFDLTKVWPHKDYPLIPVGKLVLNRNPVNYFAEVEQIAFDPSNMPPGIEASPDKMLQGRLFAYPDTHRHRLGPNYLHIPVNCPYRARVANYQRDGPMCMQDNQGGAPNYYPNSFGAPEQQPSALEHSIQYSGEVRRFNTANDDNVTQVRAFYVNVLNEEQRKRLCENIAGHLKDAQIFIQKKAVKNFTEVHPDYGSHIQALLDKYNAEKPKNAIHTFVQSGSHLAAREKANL

[3] = target: Cytochrome P450 3A4 (Homo sapiens, UniProt P08684); assay: Inhibition of CYP3A4 (unknown origin); format: ADME
Chain of Cytochrome P450 3A4 (P08684 whole entry): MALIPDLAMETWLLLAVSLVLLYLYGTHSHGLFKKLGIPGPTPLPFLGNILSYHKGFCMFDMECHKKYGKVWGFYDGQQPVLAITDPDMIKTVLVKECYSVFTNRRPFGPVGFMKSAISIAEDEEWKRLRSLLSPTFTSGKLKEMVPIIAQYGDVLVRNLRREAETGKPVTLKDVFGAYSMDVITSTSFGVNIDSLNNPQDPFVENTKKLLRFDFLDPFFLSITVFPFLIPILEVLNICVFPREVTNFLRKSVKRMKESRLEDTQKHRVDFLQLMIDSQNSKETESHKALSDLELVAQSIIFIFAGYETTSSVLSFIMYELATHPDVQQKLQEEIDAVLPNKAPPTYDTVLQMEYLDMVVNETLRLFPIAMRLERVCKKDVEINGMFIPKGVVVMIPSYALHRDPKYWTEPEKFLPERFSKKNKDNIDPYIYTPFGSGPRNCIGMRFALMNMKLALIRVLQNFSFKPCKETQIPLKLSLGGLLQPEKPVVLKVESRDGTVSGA

[4] = target: T1, Indoleamine 2,3-dioxygenase 1; assay: Inhibition of IFN gamma induced human IDO1 in HeLa cells assessed as reduction in kynurenine production treated with 3-fold serial dilution beginning at 100 uM after 24 hrs by microtiter plate reader; format: cell-based
How it was run: (§1)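 HeLa cells seeded 10,000/well in DMEM + 10% FBS + 1% pen-strep; IDO1 induced with IFNγ (100 ng/mL final) for 24 h. Media discarded, wells rinsed, compound serial dilutions added in DMEM + 10% FBS with Trp adjusted to 100 μM. 24 h at 37 °C. TCA stop and fixation 1 h at 4 °C. Supernatant heated at 65 °C for 15 min, mixed with Ehrlich's reagent, read at 490 nm.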
Target sequence in this assay (P14902 whole entry): as the sequence (P14902 whole entry) above

[5] = target: T1, Indoleamine 2,3-dioxygenase 1; assay: Inhibition of IFN gamma induced human IDO1 in HeLa cells assessed as reduction in kynurenine production treated with 5-fold serial dilution beginning at 400 uM after 24 hrs by microtiter plate reader; format: cell-based; how it was run: as §1
Target sequence in this assay (P14902 whole entry): as above

[6] = target: T1, Indoleamine 2,3-dioxygenase 1; assay: Inhibition of doxycycline-induced human IDO1 expressed in Trex cells assessed as reduction in kynurenine production treated with 5-fold serial dilution beginning at 400 uM after 24 hrs by microtiter plate reader; format: cell-based
How it was run: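 T-Rex cells carrying tet-regulated human IDO1 cDNA seeded 10,000/well in DMEM + 10% FBS + 1% pen-strep; IDO1 induced with media containing 20 ng/mL doxycycline for 24 h. Media replaced by compound serial dilutions in DMEM + 10% FBS, Trp 100 μM. 24 h at 37 °C. TCA fixation, supernatant heated at 65 °C, Ehrlich's reagent, A490. Single run.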
Target sequence in this assay (P14902 whole entry): as above

[7] = tested on: HeLa; assay: Cytotoxicity against human HeLa cells assessed as cell viability upto 100 uM by sulforhodamine B assay; format: cell-based
How it was run: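 HeLa cells seeded at 10,000/well in DMEM + 10% FBS, IDO1 induced 24 h with IFNγ (100 ng/mL final), then compound serial dilutions in medium with 100 μM Trp for 24 h at 37 °C. Cells fixed with TCA 1 h at 4 °C, stained with 0.4% SRB 15 min, dye solubilized in 10 mM Tris; absorbance at 570 nm.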

[8] = target: T1, Indoleamine 2,3-dioxygenase 1; assay: Inhibition of recombinant human IDO1 assessed as reduction in kynurenine production using L-tryptophan as substrate after 60 mins by Michaelis-Menton plot analysis
How it was run: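 Purified recombinant human IDO1 (~27 nM) in 50 mM potassium phosphate pH 6.5 with 40 mM ascorbate, 400 μg/ml catalase and 20 μM methylene blue. For IC50, L-Trp at 100 μM (Km 80 μM). For Ki, inhibitor dilutions matrixed with L-Trp dilutions. 60 min at 37 °C, TCA stop, 65 °C for 15 min, Ehrlich's reagent, A490.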
Target sequence in this assay (P14902 whole entry): as above

[9] = target: T1, Indoleamine 2,3-dioxygenase 1; conditions: 110 to 990 nM
Target sequence in this assay (P14902 whole entry, looked up): as the sequence (P14902 whole entry) above

IC50 [1] [µM] | Compound | further results
1.4 | NOCc1ccc(F)cc1F | 
2.7 | Cc1cccc(CON)c1 | 
2.7 | NOCc1ccc([N+](=O)[O-])cc1 | 
1.1 | NOCc1ccc(C(F)(F)F)cc1F | 
2.1 | NOCc1ccc(Cl)c(Cl)c1 | 
6 | ONCc1ccccc1 | 
0.73 | NOCc1ccc(I)cc1Cl | 
26 | NOC1CCc2ccccc21 (stereo unspecified) | 
19 | NOCc1ccccc1O | 
0.41 | NOCc1cccc(C(F)(F)F)c1 | 
5.2 | NOC(c1ccccc1)C1CC1 (stereo unspecified) | 
1 | NOCc1cccc(F)c1 | 
0.63 | NOCc1ccc(Cl)cc1Cl | 
0.57 | NOCc1cc(C(F)(F)F)ccc1F | 
8.9 | NOCc1ccc(C(F)(F)F)cc1 | 
0.49 | NOCc1ccc(Cl)c(C(F)(F)F)c1 | 
3.4 | NOCc1cc(F)cc(F)c1 | 
1.6 | NOCc1ccc(Br)cc1 | 
9.5 | COc1cccc(CON)c1 | 
0.57 | NOCc1ccccc1I | 
4.6 | NOCc1cc(C(F)(F)F)cc(C(F)(F)F)c1 | 
0.98 | NOCc1ccc(F)cc1 | 
9.2 | ONc1ccccc1 | 

IC50 [1] [µM] | Compound | further results
1.3 | NOCc1ccc(Cl)cc1 | 
7.1 | NOC/C=C/c1ccccc1 | 
24 | COc1ccc(CON)cc1 | 
2.5 | NOCc1ccccc1C(F)(F)F | 
4.2 | NOCc1cc(Br)cc(Br)c1 | 
0.34 | NOCc1cccc(I)c1 | 
12 | NOCc1ccc(-c2ccccc2)cc1 | 
1.4 | NOCc1ccccc1F | 
0.9 | NOCc1cc(Cl)cc(Cl)c1 | 
5.4 | COc1ccccc1CON | 
10 | NOC1Cc2ccccc2C1 | 
16 | O=C(NO)c1ccccc1 [BENZOHYDROXAMATE] | 
15 | CC(C)c1ccc(CON)cc1 | 
61 | NOCc1ccc(O)cc1 | 
2.4 | NOCc1ccc(F)cc1C(F)(F)F | 
1.6 | NOCc1ccccc1Br | 
0.22 | Cl.NOCc1ccc(I)cc1 | IC50 [2]: > 100 µM; IC50 [3]: 7.2 µM; IC50 [5]: 0.082 µM; IC50 [6]: 0.18 µM; Activity [7]: Non-toxic; Ki [8]: 0.164 µM; inhibition [9]: Active
55 | COc1cccc(CON)c1O | 
10 | NOC1CCCc2ccccc21 (stereo unspecified) | 
0.63 | NOCc1ccccc1Cl | 
1.7 | COc1ccc(OC)c(CON)c1 | 
0.45 | NOCc1cccc(Cl)c1Cl | 
0.32 | NOCc1cccc(Br)c1 | 

Compound | IC50 [1] [µM] | further results
Cl.NOCc1cccc(Cl)c1 | 0.3 | IC50 [2]: > 100 µM; IC50 [3]: 15 µM; IC50 [4]: 0.134 µM; IC50 [5]: 0.114 µM; IC50 [6]: 0.077 µM; Activity [7]: Non-toxic; Ki [8]: 0.154 µM; inhibition [9]: Active
NOCc1ccccc1 | 0.81 | 
NOCCCc1ccccc1 | 82 | 
NNc1ccccc1 [PHENYLHYDRAZINE] | 0.23 | 
NNCc1ccccc1 [BENZYLHYDRAZINE] | 71 | 
